# Assay outcomes as filed in PubChem.
# G6PDH CS: L. mesenteroides G6PDH inhibitors, counter-screen for G6PDH-coupled screening assays, biochemical, Leuconostoc mesenteroides enzyme; Purified L. mesenteroides G6PDH, diaphorase/resazurin coupled fluorescence, 45 min; glucose-6-phosphate dehydrogenase [Leuconostoc mesenteroides]; inhibition, % at 5 µM; AID 1020, 2008; 200,000 compounds, 0.12% hits; in the data active means inhibition above about 50%
# PfGluPho inh: PfG6PD enzyme inhibitors, primary screen, biochemical, fluorescence intensity, uHTS | glucose-6-phosphate dehydrogenase-6-phosphogluconolactonase (Plasmodium falciparum 3D7) | PfGluPho enzyme, NADPH resazurin-diaphorase fluorescence | inhibition, % at 20 µM | 350,000 compounds, 0.78% hits | AID 504690, 2011;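 active means inhibition reaching at least a set limit at 20 µM in the primary screen, cut at about 59% in these data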;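 further: 0% = DMSO wells with substrate and 100% = DMSO wells lacking glucose-6-phosphate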
# HKDC1 inh: HKDC1 hexokinase inhibitors, primary screen, biochemical, fluorescence, uHTS | Q2TB90 | recombinant HKDC1, G6PDH/diaphorase resazurin coupled fluorescence | inhibition, % at 20 µM | 340,000 compounds, 0.16% hits;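 active means inhibition above about 35% when tested at 20 µM, limit read from the data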;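 further: plate controls were DMSO wells with enzyme for no effect and DMSO wells lacking enzyme for full effect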
# Target sequence (Q2TB90 whole entry, looked up): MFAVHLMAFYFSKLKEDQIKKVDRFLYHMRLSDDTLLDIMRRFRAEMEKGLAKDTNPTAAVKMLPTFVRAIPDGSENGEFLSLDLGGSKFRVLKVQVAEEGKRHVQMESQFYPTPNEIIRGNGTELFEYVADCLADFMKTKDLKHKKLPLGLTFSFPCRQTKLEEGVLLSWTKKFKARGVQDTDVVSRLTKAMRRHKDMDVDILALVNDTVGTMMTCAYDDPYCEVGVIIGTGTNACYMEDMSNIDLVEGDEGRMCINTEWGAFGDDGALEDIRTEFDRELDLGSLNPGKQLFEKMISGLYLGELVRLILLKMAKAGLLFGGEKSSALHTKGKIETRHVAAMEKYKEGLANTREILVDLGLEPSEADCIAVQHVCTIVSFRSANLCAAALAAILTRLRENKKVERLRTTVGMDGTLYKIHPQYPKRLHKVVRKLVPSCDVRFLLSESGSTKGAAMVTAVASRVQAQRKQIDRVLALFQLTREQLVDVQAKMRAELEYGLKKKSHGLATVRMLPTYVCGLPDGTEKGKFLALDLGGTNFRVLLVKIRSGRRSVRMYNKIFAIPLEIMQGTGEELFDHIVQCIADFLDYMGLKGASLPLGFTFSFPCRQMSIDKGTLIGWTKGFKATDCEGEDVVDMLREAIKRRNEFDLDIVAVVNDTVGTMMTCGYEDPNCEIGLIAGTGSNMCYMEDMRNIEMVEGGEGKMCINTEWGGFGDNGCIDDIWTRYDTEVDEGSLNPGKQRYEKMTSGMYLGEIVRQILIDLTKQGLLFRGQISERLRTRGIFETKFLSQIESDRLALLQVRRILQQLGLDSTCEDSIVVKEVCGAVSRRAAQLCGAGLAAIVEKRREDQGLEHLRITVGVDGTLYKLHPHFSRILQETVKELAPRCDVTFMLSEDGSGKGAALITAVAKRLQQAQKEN
#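 Assay system: recombinant HKDC1 hexokinase; detection: coupled resazurin fluorescence, excitation 525 nm, emission 613 nm; benchmarks: DMSO-plus-enzyme-mix negative control, buffer-substituted positive control; compound dosing: single 20 µM dose; schedule: 90 min at room temperature in dark; also added: glucose plus 1 mM ATP as hexokinase substrates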
# Diaph inh CS: diaphorase inhibitors and chemical oxidizers, primary screen, counter-screen for diaphorase-coupled primary assays, biochemical, uHTS, resorufin fluorescence | AID 1217, 2008 | 190,000 compounds, 0.69% hits | inhibition, % at 20 µM | diaphorase resazurin-to-resorufin fluorescence, NADH, 16 min; bacterial (C. kluyveri) enzyme, not human;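 active means primary screen inhibition at 20 µM above a set limit, cut at about 50% in these data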;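 further: plate controls were DMSO with full reaction for no effect and wells lacking NADH for full effect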
#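 Test system: bacterial diaphorase enzyme (C. kluyveri); Quantity: 0.14 U/mL diaphorase, enzyme working solution; Times: reaction incubation of 16 min at room temperature; Measured by: fluorescence of resorufin formed from resazurin, Ex 544/Em 590 nm; Benchmarks: positive control minus NADH, DMSO neutral control.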
# PfGluPho conf: PfG6PD inhibitors, hit retest, confirmation, biochemical, fluorescence intensity, single concentration | shares compounds with PfGluPho inh | recombinant PfGluPho, NADPH-diaphorase-resazurin fluorescence | inhibition, % at 20 µM | 2,400 compounds, 34% hits | AID 504753, 2011;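 active means inhibition of at least 50% at 20 µM in any single replicate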;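 further: 0% = DMSO with substrate and 100% = DMSO lacking glucose-6-phosphate substrate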
# Diaph ctr 10uM: diaphorase inhibitors and chemical oxidizers, confirmation, counter-screen for P. falciparum G6PD inhibitor project, biochemical, fluorescence intensity, 10 µM NADPH; shares compounds with PfGluPho inh; diaphorase-coupled resazurin reduction, NADPH 10 uM; inhibition, % at 20 µM; 820 compounds, 39% hits; AID 504862, 2011;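 active means average inhibition reaching 50% or more with the compound at 20 µM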;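 further: resorufin red fluorescence formed as diaphorase reduces resazurin using NADPH; 0% = DMSO with enzyme and 100% = DMSO without enzyme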
# Diaphorase 30uM: diaphorase inhibitors and chemical oxidizers, confirmation, counter-screen for P. falciparum G6PD inhibitor project, biochemical, fluorescence intensity, 30 µM NADPH. shares compounds with PfGluPho inh. inhibition, % at 20 µM. Diaphorase/resazurin coupled assay, resorufin fluorescence. 820 compounds, 29% hits. AID 504863, 2011;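 active means inhibition averaging 50% or more, tested at 20 µM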;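 further: 0% = DMSO with enzyme and 100% = DMSO wells lacking diaphorase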
# * hit, by the source's call; / = no result shown. Hits are enriched below; roughly 1.2% of the tested compounds scored in any of these assays.
SMILES,G6PDH CS,PfGluPho inh,HKDC1 inh,Diaph inh CS,PfGluPho conf,others
COc1cc(Br)c(C(=O)c2nccc3cc(OC)c(OC)cc23)cc1OC,/,88*,15,/,-21,
Cc1ccc(S(=O)(=O)Nc2ccc(Br)cc2C(NCC(=O)O)c2ccccc2)cc1 (centres undefined),-2,-32,1,15,/,
CN1CCc2cccc3c2[C@H]1Cc1ccc(O)c(O)c1-3,44,87*,4,78*,89*,Diaph ctr 10uM=21;Diaphorase 30uM=3
COc1ccccc1C(C)NC(=O)CCC(=O)N1CCN(S(=O)(=O)c2ccc(Cl)cc2)CC1 (centres undefined),/,-9,-3,/,/,
Cc1ccccc1-n1sc2cc(F)ccc2c1=O,6,114*,4,10,114*,Diaph ctr 10uM=-12;Diaphorase 30uM=-25
Nc1cc(SCc2ccc(Cl)cc2Cl)ncn1,/,-2,8,/,/,
CCN(CC)S(=O)(=O)c1ccc(C(=O)NCCc2cc3c(OC)ccc(OC)c3[nH]c2=O)cc1,14,29,28,24,/,
Clc1nssc1=Nc1ccc(Br)cc1,0,79*,-14,21,29,
Cc1c(C(=O)N(Cc2ccccc2Cl)C2CCS(=O)(=O)C2)oc2ccccc12 (centres undefined),/,96*,2,/,57*,Diaph ctr 10uM=59*;Diaphorase 30uM=46
NC(=O)N/N=C/c1ccc(-n2nncc2-c2ccc(Cl)cc2)cc1,/,77*,-1,/,50*,Diaph ctr 10uM=48;Diaphorase 30uM=50
NC(=O)c1ccc[n+](CC(=O)Nc2ccccc2C(=O)O)c1,/,-6,-4,/,/,
COc1cccc(CNC(=O)C2Cc3ccccc3CN2C(C)=O)c1 (centres undefined),/,13,-6,/,/,
CCOc1ccc(/C=N/NC(=O)c2ccccc2O)cc1CN1CC2CC(C1)c1cccc(=O)n1C2 (centres undefined),/,-6,-1,/,/,
O=c1cc(CSc2ccccc2)[nH]c(=S)[nH]1,-3,-11,3,40,/,
Cc1cc(S(=O)(=O)N2CCC3(CC2)OCCO3)c(C)cc1Cl,/,-5,-5,/,/,
COCCNc1c(-c2ccc(OC)cc2)nc2ccc(Cl)cn12,0,65*,6,12,41,
Cc1cccc(NC(=O)CSc2nnc(-c3ccco3)c(-c3ccco3)n2)c1C,26,61*,17,45,11,
CC1(C)CC(=O)N(c2ccc(Cl)cc2Cl)C(=O)C1,/,-1,-7,/,/,
CCN(CC)S(=O)(=O)c1cccc(-c2n[nH]c(=S)n2/N=C/c2ccc(Br)cc2)c1,-5,-1,-2,9,/,
Brc1cc2[nH]cnc2c2ccccc12,-27,59*,21,38,50*,Diaph ctr 10uM=29;Diaphorase 30uM=28
CCOc1ccc(CCNC(=O)COC(=O)C2=NNC(=O)CC2)cc1OCC,/,-5,0,/,/,
COc1cccc(Nc2cc(C)c3ccccc3n2)c1,/,61*,-2,/,-10,
COCCn1nnnc1C(c1cc2cc(OC)c(OC)cc2[nH]c1=O)N1CCN(c2ccc(O)cc2)CC1 (centres undefined),33,65*,6,/,56*,Diaph ctr 10uM=7;Diaphorase 30uM=-3
COc1ccc(NC(=O)c2cc3ccccn3n2)cc1,-1,64*,0,20,33,
COc1cc2c(cc1OC)-c1cc(Nc3cccc(C)c3)nc(=O)n1CC2,/,-1,-3,/,/,
SMILES,G6PDH CS,PfGluPho inh,HKDC1 inh,Diaph inh CS,PfGluPho conf,others
CCOC(=O)C1=C(CC)Nc2ccccc2N=C1NC(=O)c1cc(S(=O)(=O)N2CCOCC2)ccc1C,/,3,-11,/,/,
COCCNC(=S)N1CCC2CC1c1c(Cl)cccc12 (centres undefined),/,8,/,/,/,
O=S1(=O)c2cccc3cccc(c23)N1CCBr,/,45,13,/,/,
O=C(CSc1nc2cc(Cl)ccc2s1)c1ccco1,2,113*,4,24,56*,Diaph ctr 10uM=45;Diaphorase 30uM=29
COc1ccc(Cn2c(/C=C/c3ccccc3)nc3ccccc32)cc1,4,74*,-4,18,21,
Cc1ccc(NC(=O)c2sc(=S)n(-c3cc(C)ccc3F)c2N)cc1,7,75*,-8,3,25,
COc1cc(-c2cc(OC)c(O)c(OC)c2)cc(OC)c1O,/,100*,4,/,72*,Diaph ctr 10uM=7;Diaphorase 30uM=1
Cc1cc2nc(-c3ccc(SCC(=O)NC(C)C)nc3)[nH]c2cc1C,5,/,/,7,/,
CCn1c(SCC(=O)Nc2ccc(F)cc2)nnc1-c1cnccn1,/,87*,-4,/,36,
C[C@H](O)[C@@H]1CN2CCc3c([nH]c4ccccc34)[C@@H]2C[C@@H]1N(C)C(=O)NC1CCCCC1,/,-22,/,/,/,
CCc1ccccc1N1CSC2=C(C#N)C(c3ccccc3F)CC(=O)N2C1 (centres undefined),12,74*,13,31,51*,Diaph ctr 10uM=-17;Diaphorase 30uM=-13
O=S(=O)(Nc1ccc2c3c(cccc13)CC2)c1ccccc1,/,53,/,/,/,
CC1=CC(C)(C)N2C(=O)C(=Nc3ccc(O)cc3)c3cccc1c32,/,94*,20,/,23,
COc1c(CC=C(C)C)cc(C2CC(=O)c3c(O)cc(O)cc3O2)cc1CC=C(C)C (centres undefined),/,18,6,/,/,
O=C(/C=C/c1ccccc1)Nc1cccc(S(=O)(=O)Nc2ccccc2F)c1,-2,71*,-40,28,46,
COc1ccc(NC(=S)N(CCC(C)C)C2CCN(C(C)C)CC2)cc1Cl,/,69*,-4,/,83*,Diaph ctr 10uM=-13;Diaphorase 30uM=-14
CN(C)CCNC(=O)c1cccc2ccc(-c3ccc(-c4ccccc4)cc3)nc12,/,95*,-5,/,15,
CSc1nnc(NC(=O)c2ccc3c(c2)OCO3)s1,/,96*,-2,/,74*,Diaph ctr 10uM=49;Diaphorase 30uM=48
Cc1nnc(N/N=C\c2ccc(-c3ccccc3[N+](=O)[O-])o2)n1N,24,82*,12,48,38,
COc1ccc2nc(-c3ccccc3)[nH]c2c1,24,46,3,-18,/,
Cc1ccc(NC(=O)c2cc(N3C(=O)C=CC3=O)ccc2N2CCOCC2)cc1Cl,-3,74*,-5,6,102*,Diaph ctr 10uM=-28;Diaphorase 30uM=-22
O=C(Nc1ccc(N2CCCCC2)c(Cl)c1)c1ccc2c(c1)OCCO2,4,99*,3,16,-6,
COC(=O)c1sc2nc(-c3ccco3)ccc2c1N,0,76*,6,35,-4,
CC(=O)Nc1ccc(S(=O)(=O)Nc2cccc3cccnc23)cc1,/,-7,7,/,/,
